FAK blocker – inhibitors of human focal adhesion kinase; Q05397; hit rate 0.84% among 97,000; inhibition, %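 (tested at 7 µM)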; biochemical FAK kinase activity assay; AID 727
PTK2B oligo ant – blocks oligomerization of human Pyk2 in cells; hit rate 0.83% among 99,000; Q14289; Q293 cells, Pyk2 FERM NanoBiT luminescence; active compounds read low; z-score (the deposit names both 25 µM and 10 µM);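 active = Z-score of -3 or lower, scaled per plate to the spread of control and sample wells; inactive = z-score above -3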;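 also: negative z-score means lost luminescence so less FERM oligomerization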
PLK1 inh – inhibitors of human PLK1 kinase | P53350 | hit rate 0.53% among 97,000 | inhibition, % at 10 µM | AID 619 | recombinant PLK1 kinase, TR-FRET peptide phosphorylation;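 active = inhibition of 50% or more in the single-concentration screen; inactive = inhibition below 50%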
HIV Rev-RRE inh – inhibitors of HIV-1 Rev-RRE RNA interaction | P05866 | Rev peptide-RRE RNA binding, FRET | inhibition, % at 8 µM | hit rate 0.79% among 97,000;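 active = inhibition above the screen-wide mean plus 3 SD, cut at about 35% in these data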
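Test system: Cy5-tagged RRE RNA duplex with fluorescein-tagged Rev peptide; Probe or stimulus: labelled Rev peptide; Schedule: 5 min preincubation and 15 min binding, 25 °C; Signal: FRET fluorescence readout; Evaluation: % inhibition from 671/540 nm acceptor-to-donor ratio, scaled between controls; Control set: DMSO and neomycin B.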
PLK1 PBD inh – blocks phosphopeptide binding to human Plk1 polo box domain; hit rate 0.13% among 97,000; AID 693; inhibition, %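 (tested at about 20 µM)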; Plk1 PBD phosphopeptide binding, fluorescence polarization; P53350; in the data active = inhibition above about 34%, passing the limit was not always enough
Cav3 T inh – inhibitors of human Cav3.2 T-type calcium channel. B-score at 10 µM. hit rate 4% among 100,000. Cav3.2-expressing cells, Fluo-4 calcium fluorescence FDSS; active compounds read low. AID 449739;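 active = single-dose well whose peak fluorescence ratio is a statistical outlier from its plate by either plate-standardised score or position-corrected B-score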
FAK inh conf – FAK (human) inhibition confirmed; inhibition, % at 7 µM; FAK kinase biochemical inhibition assay; shares compounds with FAK blocker; hit rate 28% among 750; AID 794
Each line names hits and unclear results; the compound was inactive in the other large screens (follow-up assays come after a bar, where shown). In the library only some 5.8% were active in any assay of this set; here they are far more common. Rule as the data show it, unless noted: active = inhibition above about 19%; inactive = the rest.

CCN1c2ccccc2NC2N=C(OC)C(c3ccccc3)C21 (stereo unspecified)	none
COc1ccc(-n2cnnc2SCC(=O)Nc2cc(C(C)(C)C)nn2-c2ccccc2)cc1	FAK blocker 23.4 | FAK inh conf inactive
COC(=O)CN(c1nc(C)cc(OC)n1)S(=O)(=O)c1ccc(C)cc1	none (no result: FAK blocker, PLK1 inh, HIV Rev-RRE inh, PLK1 PBD inh)
c1ccc(N2CCN(c3nc(NCc4ccco4)c4ccccc4n3)CC2)cc1	none
CCOc1cc(CNc2ccc(O)cc2)ccc1OCc1ccc(Cl)cc1Cl	FAK blocker 31.6 | FAK inh conf inactive
CCOc1nc(NCc2ccco2)nc(Nc2ccc(OC)cc2)n1	none
COc1ccc(NC(=O)[C@@H](NC(=O)c2ccccc2)C(C)C)cc1S(=O)(=O)N1CCCCC1	none (no result: FAK blocker, PLK1 inh, HIV Rev-RRE inh, PLK1 PBD inh, Cav3 T inh)
COc1ccccc1-c1cc(N)n[nH]1	FAK blocker 25.0 | FAK inh conf inactive
O=C1Nc2cc(Cl)c(Cl)cc2N(O)N1c1ccccc1	none
O=C(O)CC(CNS(=O)(=O)c1ccccc1)c1ccccc1 (stereo unspecified)	none (no result: FAK blocker, PTK2B oligo ant, PLK1 inh, HIV Rev-RRE inh, PLK1 PBD inh)
COc1ccc2cc3cc(C(=O)Nc4ccccc4N4CCN(C)CC4)oc3nc2c1	none
C=CCc1ccc(OCCOCCNCCCC)c(OC)c1	none
COCCN(Cc1ccccc1)P(=O)(O)c1ccccc1OCC(=O)O	FAK blocker 62.1 | FAK inh conf 51.6
Cc1ccc2[nH]c(=O)c(C(c3nnnn3C3CCCC3)N(Cc3cccnc3)Cc3ccco3)cc2c1 (stereo unspecified)	none
Brc1ccc2ncnc(Nc3ccc(N4CCOCC4)cc3)c2c1	FAK blocker 20.5 | FAK inh conf inactive
O=C(Nc1ccccc1)ON=C1c2ccccc2-c2ccccc21	FAK blocker 41.0 | FAK inh conf inactive
COc1ccc(Br)cc1CNc1ccc(O)cc1	FAK blocker 46.7 | FAK inh conf inactive
CCc1ccccc1N(C1=NCCCS1)S(=O)(=O)c1ccc(C(C)(C)C)cc1	none (no result: FAK blocker, PLK1 inh, HIV Rev-RRE inh, PLK1 PBD inh, Cav3 T inh)
Cc1oc(-c2ccccc2F)nc1CS(=O)(=O)CC(=O)NCc1ccco1	FAK blocker 26.9 (no result: PTK2B oligo ant, Cav3 T inh) | FAK inh conf inactive
Cc1cc(C)cc(N(CC(=O)NCC2CCCO2)C(=O)CCC(=O)Nc2cc(C)on2)c1 (stereo unspecified)	none
C#CCOCCOCCOCCNc1nc(N2CCN(C(=O)C([C@@H](C)CC)n3cc(C(N)Cc4ccc(O)cc4)nn3)CC2)nc(N2CCN(C(=O)[C@H](CCC(=O)O)n3cc(C(N)CO)nn3)CC2)n1 (stereo partly specified)	none (no result: FAK blocker, PTK2B oligo ant, PLK1 inh, HIV Rev-RRE inh, PLK1 PBD inh)
O=C(Nc1cccc(NC(=O)c2ccc(-c3ccc(Br)cc3)o2)c1)c1ccco1	none
Cc1onc(-c2ccccc2)c1C(=O)NC(CC(=O)O)c1ccc(OC(C)C)cc1 (stereo unspecified)	none
N#Cc1cccc(NC(=O)c2ccccc2C(=O)O)c1	FAK blocker 21.6 | FAK inh conf inactive
Cc1ccc(S(=O)(=O)c2cc(C#N)c(=O)[nH]c2N)cc1	none
O=C1Cc2ccccc2C(=O)N1CCc1ccccc1	FAK blocker 39.8 (no result: PTK2B oligo ant) | FAK inh conf 37.0
COc1ccc(-n2nc(C(=O)NCC(=O)Nc3ccccn3)c3ccccc3c2=O)cc1Cl	FAK blocker 22.5 (no result: Cav3 T inh) | FAK inh conf 44.8
Oc1ccc(NCc2ccccc2OCc2ccccc2F)cc1	FAK blocker 35.3 | FAK inh conf inactive
O=C(NNC(=O)c1cc2cc3ccccc3nc2s1)c1cccc(Cl)c1	FAK blocker 30.3 | FAK inh conf inactive
CC(C)(C)N1C(=O)Cc2c1nc(N)c1c(N)nc(N3CCCCC3CO)c(C#N)c21 (stereo unspecified)	FAK blocker 55.9 | FAK inh conf inactive
CN(Cc1ccccc1)c1ncnc2ccc(Br)cc12	FAK blocker 39.0 | FAK inh conf inactive
COc1ccc(-n2nnnc2SCC(=O)Nc2nc3c(s2)CCCC3)cc1	FAK blocker 23.8 | FAK inh conf inactive
CCC(C)n1cnc2c(c1=O)c1nc3ccccc3nc1n2-c1ccc2c(c1)OCCO2 (stereo unspecified)	FAK blocker 21.4 (no result: Cav3 T inh) | FAK inh conf inactive
Cc1ccc(C)c(NC(=O)CS(=O)(=O)c2cn(C)c3ccccc23)c1	none
CCOC(=O)c1sc(C)c2c1NC1(CCCCCC1)NC2=O	FAK blocker 68.3 | FAK inh conf inactive
O=C(CSc1nccc(=O)[nH]1)c1ccccc1Br	none
Cc1cc(N2C(=O)C(O)=C(C(=O)c3ccco3)C2c2ccc(O)cc2)no1 (stereo unspecified)	none (no result: Cav3 T inh)
Cc1cc2c(C)nc(-c3ccccc3)nc2o1	FAK blocker 25.1 | FAK inh conf inactive
O=c1cc(-c2ccccc2)c2ccc(O)c(CN3CCCCC3)c2o1	none (no result: Cav3 T inh)
Cc1ccc(NC(=O)CSc2nnc(-c3ccco3)c(-c3ccco3)n2)cc1	FAK blocker 19.2 | FAK inh conf inactive
Cn1cccc1C1C=C(c2ccc(C(C)(C)C)cc2)Nc2ncnn21 (stereo unspecified)	none (no result: FAK blocker, PTK2B oligo ant, PLK1 inh, HIV Rev-RRE inh, PLK1 PBD inh)
O=Cc1cn(-c2ccccc2)nc1-c1cc2cc(O)ccc2oc1=O	FAK blocker 29.9 | FAK inh conf inactive
CCn1c(C)c(C(C)=O)c(SC)nc1=S	none
NC(=O)CC(NC(=O)Cc1cccc2ccccc12)c1ccc(NC2CCCCCCC2)c([N+](=O)[O-])c1 (stereo unspecified)	none (no result: FAK blocker, PTK2B oligo ant, PLK1 inh, HIV Rev-RRE inh, PLK1 PBD inh)
CC12CN(S(=O)(=O)c3ccccc3)CC(C)(CN(S(=O)(=O)c3ccccc3)C1)C2	none
O=C(NNC(=O)c1cc2cc3ccccc3nc2s1)c1ccc(F)cc1	FAK blocker 25.9 (no result: Cav3 T inh) | FAK inh conf inactive
Cc1cccc(C(=O)NNC(=O)c2cc3cc4ccccc4nc3s2)c1	none
Cc1ccc(C(=O)N/N=C/c2ccc([N+](=O)[O-])s2)cc1	FAK blocker 50.1 | FAK inh conf inactive
O=C(CSc1nnc(Cc2cccs2)n1Cc1ccco1)Nc1ccc(Cl)cc1Cl	none (no result: Cav3 T inh)
COc1ccc(-c2cc(C(=O)Nc3c(C)nn(Cc4ccccc4)c3C)no2)cc1	none
O=c1oc(-c2ccc(Br)o2)nc2ccccc12	FAK blocker 35.2 | FAK inh conf 37.2
Cc1ccccc1OCC(=O)NNC(=O)c1ccc(-c2ccccc2)cc1	FAK blocker 20.4 | FAK inh conf inactive
O=C(Nc1ccccc1Cl)ON=C1c2ccccc2-c2ccccc21	FAK blocker 34.9 | FAK inh conf inactive
Cc1ccc(S(=O)(=O)Nn2c(C)ccc2C)cc1	none
N#Cc1ccc(-n2nccc2-c2cnc3n(c2=O)CCS3)cc1	none
Cc1ccc2c(n1)sc1c(N)ncnc12	FAK blocker 48.5 (no result: Cav3 T inh) | FAK inh conf inactive
Cc1cccc(C)c1NC(=O)CSc1nnc(-c2ccco2)c(-c2ccco2)n1	FAK blocker 35.4 | FAK inh conf inactive
Cc1cccc(-n2c(CCCN3C(=O)c4ccccc4C3=O)nc3ccccc3c2=O)n1	none (no result: Cav3 T inh)
CCOc1ccc(-n2nc3c(-n4ncc(C#N)c4N)nnc(C)c3c2C)cc1	none (no result: PTK2B oligo ant, Cav3 T inh)
COc1ccc(CN(C(=S)Nc2ccccc2)C2CC(=O)N(c3ccc(F)cc3)C2=O)cc1 (stereo unspecified)	none
C=CCOc1ccc(/C=C/C(C)=N\O)cc1	FAK blocker 19.8 | FAK inh conf inactive
CC1(c2nnc(-c3cccc(Cl)c3)o2)CC(c2ccc(Br)cc2)=NO1 (stereo unspecified)	none (no result: FAK blocker, PTK2B oligo ant, PLK1 inh, HIV Rev-RRE inh, PLK1 PBD inh)
COC(=O)c1cc(NC(=O)Cc2ccc(OC)cc2)cc(C(=O)OC)c1	none
CCOc1cccc(CNc2ccc(O)cc2)c1OCc1ccc(Cl)cc1	FAK blocker 30.1 | FAK inh conf inactive
Cc1ccc(S(=O)(=O)Nc2ccnc3ccccc23)cc1	none

Screening data from PubChem.
